The values below come from ChEMBL document CHEMBL4190170, “Improved Antiviral Activity of a Polyamide Against High-Risk Human Papillomavirus Via N-Terminal Guanidinium Substitution” (Medchemcomm, 2016).

Assay [1] deals with Human papillomavirus. Kind of assay: Antiviral activity against HPV 31 infected in mouse 3T3 cells assessed as decrease in viral DNA after 48 hrs by qRT-PCR analysis. In kind it is functional, organism-based, Human papillomavirus type 31. As to conditions: NIH3T3, 48 h. The procedure, abridged: (§1)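 Assays run side by side over a range of polyamide concentrations for two days. Pseudo IC50 and IC90 are the polyamide concentrations that give a 50% or 90% drop in viral DNA.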
In general terms: Quantitative PCR measures a nucleic acid by following its amplification.

The nature of assay [2]: Binding affinity to HPV 18 CTTTGGCGCATATAA GGCGC LCR DNA (7585 to 7594 nucleotides) after 4 hrs by DNase I footprinting assay. On the set-up: species or system human papillomavirus 18. The procedure, abridged:
(§2)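 Kd values derived from DNase I footprinting of HPV18 LCR DNA, each run at least in triplicate. Sites are read as the polyamide binding block flanked by 5 nt on each side.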

Assay [3] relates to Human papillomavirus. The assay can be described thus: Antiviral activity against HPV 18 infected in mouse 3T3 cells assessed as decrease in viral DNA after 48 hrs by qRT-PCR analysis. In kind it is functional, organism-based, human papillomavirus 18. As to conditions: NIH3T3, 48 h. The method, boiled down: as §1
Assay [4] concerns human papillomavirus 18. The assay can be described thus: Binding affinity to (7619 nucleotide) of HPV 18 CCT GGT ATTAG TCATT TTCCTG TCCAGGT LCR DNA at 5 nM after 4 hrs by DNase I footprinting assay. The procedure, abridged: as §2
Assay [5] in a line: Binding affinity to HPV 18 ACATA TTTTGAACAA TTGGC LCR DNA (7559 to 7568 nucleotides) after 4 hrs by DNase I footprinting assay. On the set-up: species or system human papillomavirus 18. The procedure, abridged:
as §2

For assay [6], the system named is human papillomavirus 18. Kind of assay: (§3) Binding affinity to HPV 18 CCTGG TATTAGTCAT TTTCC LCR DNA (7606 to 7615 nucleotides) after 4 hrs by DNase I footprinting assay. The method, boiled down:
as §2

A short description of assay [7]: as §3. On the set-up: species or system human papillomavirus 18. The procedure, abridged:
as §2

The subject of assay [8] is human papillomavirus 18. The assay can be described thus: Binding affinity to HPV 18 CCT GG TATTAGTCATTTTCCTG TCCA G GT LCR DNA (7606 to 7615 nucleotide) at 50 nM after 4 hrs by DNase I footprinting assay. The method, boiled down:
as §2

Assay [9] has as its system Human papillomavirus. Kind of assay: Antiviral activity against HPV 16 infected in mouse 3T3 cells assessed as decrease in viral DNA after 48 hrs by qRT-PCR analysis. In kind it is functional, organism-based, Human papillomavirus 16. As to conditions: NIH3T3, 48 h. The procedure, abridged:
as §1

In assay [10] the test system is human papillomavirus 18. The assay can be described thus: Binding affinity to HPV 18 5'-TAGTCATTTT-3' LCR DNA (7609 to 7618 nucleotides) after 4 hrs by DNase I footprinting assay. The method, boiled down:
as §2

Assay [11] has as its system human papillomavirus 18. Kind of assay: Binding affinity to HPV 18 CCT GGT ATTAG TCATT TTCCTG TCCAGGT LCR DNA (7619 to 7626 nucleotide) at 5 nM after 4 hrs by DNase I footprinting assay. The procedure, abridged:
as §2

One may read the IC50 as the concentration that inhibits the measured activity by half. In general, IC90 refers to the point of the concentration-response curve where the effect stands at 90%. Usually Kd stands for the free concentration of one partner at which half of the binding sites on the other are occupied at equilibrium, for simple one-to-one binding.

Active and inactive are the calls of the source. No cut-off for these calls is given here.

In the case of `CN(CCCN)CCCNC(=O)CCNC(=O)c1cc(NC(=O)c2cc(NC(=O)c3cc(NC(=O)c4cc(NC(=O)CCNC(=O)c5cc(NC(=O)c6cc(NC(=O)CCCNC(=O)c7cc(NC(=O)c8cc(NC(=O)c9cc(NC(=O)CCNC(=O)c%10cc(NC(=O)c%11cc(NC(=O)c%12nc(N=C(N(C)C)N(C)C)cn%12C)cn%11C)cn%10C)cn9C)cn8C)cn7C)cn6C)cn5C)cn4C)cn3C)cn2C)cn1C`, the IC50 in the assay on Human papillomavirus [1] turned out to be 130 nM; with Human papillomavirus [3], 200 nM; with Human papillomavirus [9] it was 300 nM. The IC90 in the assay with Human papillomavirus [1] was 900 nM; with Human papillomavirus [3] it was over 10000 nM; in the assay with Human papillomavirus [9] it was over 10000 nM. Moreover, the Kd was determined as 3.2 nM in assay [2], 1.1 nM in [5] and 1.2 nM in assay [7]. The outcome in the assay on human papillomavirus 18 [4] was inactive. The result in the assay on human papillomavirus 18 [6] and with human papillomavirus 18 [8] was Active.

Take `CN(CCCN)CCCNC(=O)CCNC(=O)c1cc(NC(=O)c2cc(NC(=O)c3cc(NC(=O)c4cc(NC(=O)CCNC(=O)c5cc(NC(=O)c6cc(NC(=O)CCCNC(=O)c7cc(NC(=O)c8cc(NC(=O)c9cc(NC(=O)CCNC(=O)c%10cc(NC(=O)c%11cc(NC(=O)c%12nccn%12C)cn%11C)cn%10C)cn9C)cn8C)cn7C)cn6C)cn5C)cn4C)cn3C)cn2C)cn1C`: the IC50 with Human papillomavirus [1] turned out to be 100 nM; in the assay on Human papillomavirus [3] it was 700 nM; in the assay on Human papillomavirus [9], 100 nM. Moreover, the 90% effect concentration (IC90) in the assay with Human papillomavirus [1] was 1000 nM; in the assay on Human papillomavirus [3], over 10000 nM; in the assay with Human papillomavirus [9], 1100 nM. Moreover, the Kd in assay [2] turned out to be 2.7 nM; in assay [5], 0.9 nM; in assay [7], 0.9 nM. The outcome in the assay with human papillomavirus 18 [10] and with human papillomavirus 18 [6] was Active.

As for `CN(CCCN)CCCNC(=O)CCNC(=O)c1cc(NC(=O)c2cc(NC(=O)c3cc(NC(=O)c4cc(NC(=O)CCNC(=O)c5cc(NC(=O)c6cc(NC(=O)CCCNC(=O)c7cc(NC(=O)c8cc(NC(=O)c9cc(NC(=O)CCNC(=O)c%10cc(NC(=O)c%11cc(NC(=O)c%12nc(N=C(N)N)cn%12C)cn%11C)cn%10C)cn9C)cn8C)cn7C)cn6C)cn5C)cn4C)cn3C)cn2C)cn1C`, the IC50 in the assay with Human papillomavirus [1] worked out at 140 nM; in the assay on Human papillomavirus [3] it was 200 nM; in the assay with Human papillomavirus [9], 100 nM. The values for the IC90 with Human papillomavirus [1], in the assay on Human papillomavirus [3] and in the assay on Human papillomavirus [9] were 800 nM, 900 nM and 380 nM, respectively. Also, the Kd in assay [2] amounted to 2.2 nM; in [5], 1 nM; in [7], 1 nM. In addition, the result with human papillomavirus 18 [10], in the assay on human papillomavirus 18 [6] and with human papillomavirus 18 [11] was Active.

In the case of `CN(CCCN)CCCNC(=O)CCNC(=O)c1cc(NC(=O)c2cc(NC(=O)c3cc(NC(=O)CCNC(=O)c4cc(NC(=O)c5cc(NC(=O)c6cc(NC(=O)CCNC(=O)c7cc(NC(=O)c8cc(NC(=O)CCNC(=O)c9cc(NC(=O)c%10cc(NC(=O)CCCNC(=O)c%11cc(NC(=O)c%12cc(NC(=O)c%13cc(NC(=O)CCNC(=O)c%14cc(NC(=O)c%15cc(NC(=O)c%16nccn%16C)cn%15C)cn%14C)cn%13C)cn%12C)cn%11C)cn%10C)cn9C)cn8C)cn7C)n(C)c6)n(C)c5)n(C)c4)n(C)c3)n(C)c2)n(C)c1`, the values for the IC50 in the assay with Human papillomavirus [1], in the assay with Human papillomavirus [3] and with Human papillomavirus [9] were 30 nM, 56 nM and 36 nM, respectively. In addition, the concentration for an effect of 90% (IC90) in the assay on Human papillomavirus [1] came out at 510 nM; with Human papillomavirus [3], 1500 nM; in the assay with Human papillomavirus [9], 350 nM.
